{"source": "paper PMC6957252", "about": "(Bioorganic & medicinal chemistry, 2016)", "key": {"[1]": {"settings": "in vivo; cited from earlier work"}, "[2]": {"settings": "neuropathic pain model; cited from earlier work"}, "[3]": {"target": "human TRPV1 heterologously expressed in Chinese hamster ovary (CHO) cells (Homo sapiens, UniProt Q8NER1)", "sequence (Q8NER1 whole entry)": "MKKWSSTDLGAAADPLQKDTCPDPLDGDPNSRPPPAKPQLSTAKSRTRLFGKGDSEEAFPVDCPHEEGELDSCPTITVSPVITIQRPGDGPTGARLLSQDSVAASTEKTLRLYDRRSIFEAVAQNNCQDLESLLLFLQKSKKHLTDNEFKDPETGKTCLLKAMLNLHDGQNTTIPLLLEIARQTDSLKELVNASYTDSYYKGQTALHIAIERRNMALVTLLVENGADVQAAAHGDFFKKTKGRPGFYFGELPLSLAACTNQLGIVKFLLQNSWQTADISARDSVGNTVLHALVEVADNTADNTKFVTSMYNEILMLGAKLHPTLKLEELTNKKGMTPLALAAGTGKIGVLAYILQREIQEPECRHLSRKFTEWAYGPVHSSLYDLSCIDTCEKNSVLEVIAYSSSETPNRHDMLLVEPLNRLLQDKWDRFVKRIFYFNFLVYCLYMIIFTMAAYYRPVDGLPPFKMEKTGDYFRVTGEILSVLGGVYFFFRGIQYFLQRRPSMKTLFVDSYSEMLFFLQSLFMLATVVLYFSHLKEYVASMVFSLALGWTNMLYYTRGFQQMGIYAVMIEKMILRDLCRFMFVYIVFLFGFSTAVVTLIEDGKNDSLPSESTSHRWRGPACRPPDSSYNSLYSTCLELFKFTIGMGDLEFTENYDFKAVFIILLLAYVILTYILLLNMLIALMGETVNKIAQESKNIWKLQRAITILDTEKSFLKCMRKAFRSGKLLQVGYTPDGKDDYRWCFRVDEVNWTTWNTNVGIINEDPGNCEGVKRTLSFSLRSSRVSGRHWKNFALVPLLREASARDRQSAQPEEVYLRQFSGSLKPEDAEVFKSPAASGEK", "type": "cell-based", "in_short": "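45Ca2+ uptake in CHO cells heterologously expressing human TRPV1. […] Ki is calculated to account for competition between capsaicin and antagonist. In agonist mode, 300 nM capsaicin (saturating) defines maximal response, and absence or weakness of uptake is scored as no or weak effect. Values are mean ± SEM of at least three experiments.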"}, "human TRPV1": {"target": "human TRPV1 (Homo sapiens, UniProt Q8NER1)", "sequence (Q8NER1 whole entry)": "as above", "test": "binding competition assay with [3H]RTX", "settings": "ratio of Ki versus 1S", "in_short": "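Competition binding of [3H]RTX to human TRPV1 heterologously expressed in CHO cells. Binding affinity reported as Ki. Values are mean ± SEM of at least three experiments.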"}}, "data": [{"smiles": "CC1CCN(c2nc(C(F)(F)F)ccc2CNC(=O)C(C)c2ccc(NS(C)(=O)=O)c(F)c2)CC1", "note": "(stereo not shown) [Compound 1]", "values": [{"measurement": "effect on capsaicin-induced hypothermia", "setting": "[1]", "result": "blocked capsaicin-induced hypothermia"}, {"measurement": "antiallodynic activity", "setting": "[2]", "result": "potent antiallodynic activity"}]}, {"smiles": "COc1ccc(CN(c2nc(C(F)(F)F)ccc2CNC(=O)C(C)c2ccc(NS(C)(=O)=O)c(F)c2)S(=O)(=O)c2ccccc2)cc1", "note": "(stereo not shown) [Compound 19, 2-(3-Fluoro-4-(methylsulfonamido)phenyl)-N-((2-(N-(4-methoxybenzyl)phenyl-sulfonamido)-6-(trifluoromethyl)pyridin-3-yl)methyl)propanamide]", "values": [{"measurement": "fold more potent antagonism than 12", "setting": "[3]; ratio of Ki(ant) versus 12", "result": "ca. 3 fold"}]}, {"smiles": "CC(C(=O)NCc1ccc(C(F)(F)F)nc1NS(=O)(=O)c1ccccc1)c1ccc(NS(C)(=O)=O)c(F)c1", "note": "(stereo not shown) [Compound 6, 2-(3-Fluoro-4-(methylsulfonamido)phenyl)-N-((2-(phenylsulfonamido)-6-(triflu-oromethyl)pyridin-3-yl)methyl)propanamide]", "values": [{"measurement": "activity on hTRPV1 (in words)", "setting": "[3]; binding affinity and antagonism, Table 1 series", "result": "little activity"}]}, {"smiles": "CC(C(=O)NCc1ccc(C(F)(F)F)nc1N(Cc1ccccc1)S(=O)(=O)c1ccccc1)c1ccc(NS(C)(=O)=O)c(F)c1", "note": "(stereo not shown) [Compound 12, N-((2-(N-Benzylphenylsulfonamido)-6-(trifluoromethyl)pyridin-3-yl)methyl)-2-(3-fluoro-4-(methylsulfonamido)phenyl)propanamide]", "values": [{"measurement": "fold reduction in antagonism compared to lead compound 1", "setting": "[3]; ratio of Ki(ant) versus compound 1", "result": 2.5, "unit": "fold"}]}, {"smiles": "C[C@H](C(=O)NCc1ccc(C(F)(F)F)nc1N(Cc1ccccc1)S(=O)(=O)c1ccccc1)c1ccc(NS(C)(=O)=O)c(F)c1", "note": "[Compound 12S, (S)-N-((2-(N-Benzylphenylsulfonamido)-6-(trifluoromethyl)pyridin-3-yl)methyl)-2-(3-fluoro-4-(methylsulfonamido)phenyl)propanamide]", "values": [{"measurement": "fold decrease in antagonism compared to 1S", "setting": "[3]; ratio of Ki(ant) versus 1S", "result": 1.5, "unit": "fold"}, {"measurement": "fold increase in binding affinity compared to 1S", "setting": "human TRPV1", "result": 5, "unit": "fold"}]}]}
